ChEMBL document CHEMBL5712070, “Discovery of a chemical probe for the L3MBTL3 methyllysine reader domain” (Nat Chem Biol, 2013)
Activity calls are given as the source filed them. No cut-off for these calls is given here.

Assays:
[1] = target: T1, Lethal(3)malignant brain tumor-like protein 3 (Homo sapiens, UniProt Q96JM7); assay: Binding affinity to L3MBTL3 (unknown origin) by ITC assay
T1 sequence (Q96JM7 whole entry): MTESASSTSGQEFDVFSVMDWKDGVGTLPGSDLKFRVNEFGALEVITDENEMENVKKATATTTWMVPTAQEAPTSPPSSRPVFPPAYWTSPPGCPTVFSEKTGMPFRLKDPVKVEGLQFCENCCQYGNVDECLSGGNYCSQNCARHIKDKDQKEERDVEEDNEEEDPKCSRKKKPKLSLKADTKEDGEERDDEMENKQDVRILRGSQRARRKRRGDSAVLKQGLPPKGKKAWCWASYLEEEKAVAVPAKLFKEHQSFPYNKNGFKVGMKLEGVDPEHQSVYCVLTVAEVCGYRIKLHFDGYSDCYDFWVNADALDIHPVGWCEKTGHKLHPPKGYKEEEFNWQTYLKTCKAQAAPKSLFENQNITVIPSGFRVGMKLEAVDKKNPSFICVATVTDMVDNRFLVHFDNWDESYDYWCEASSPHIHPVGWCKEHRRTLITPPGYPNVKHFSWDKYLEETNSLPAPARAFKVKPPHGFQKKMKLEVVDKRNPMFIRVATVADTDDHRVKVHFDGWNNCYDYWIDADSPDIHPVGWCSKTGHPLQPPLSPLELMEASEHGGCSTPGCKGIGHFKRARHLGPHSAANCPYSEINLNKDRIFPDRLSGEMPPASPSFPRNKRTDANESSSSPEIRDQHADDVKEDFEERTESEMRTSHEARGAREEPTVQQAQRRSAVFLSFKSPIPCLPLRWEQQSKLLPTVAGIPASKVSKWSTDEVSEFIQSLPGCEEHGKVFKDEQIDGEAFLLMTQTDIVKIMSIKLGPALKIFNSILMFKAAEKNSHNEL

[2] = target: T2, Lethal(3)malignant brain tumor-like protein 3 (Homo sapiens) (UniProt Q96JM7); assay: Binding affinity to flag-tagged full length L3MBTL3 (unknown origin) expressed in HEK293 cell lysates at 5 nmol by; type: subcellular
T2 sequence (whole entry): T1 sequence (Q96JM7 whole entry)

[3] = target: T2, Lethal(3)malignant brain tumor-like protein 3 (Homo sapiens); assay: Inhibition of GFP-3MBT tagged L3MBTL3 (unknown origin) expressed in HEK293 cells assessed as disruption of foci formation at 100 uM by immunofluorescence assay; type: cell-based
In short: (§1)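 HEK293 cells seeded on coverslips, transfected 16–24 h after seeding with GFP-3MBT or GFP-FLMBT for 48 h; compounds at indicated concentrations for at least 24 h; Hoechst 33342 stain before spinning-disk confocal imaging; foci quantified by % GFP intensity function.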

[4] = target: T2, Lethal(3)malignant brain tumor-like protein 3 (Homo sapiens); assay: Inhibition of GFP-3MBT tagged L3MBTL3 (unknown origin) expressed in HEK293 cells assessed as reduction in recovery of fluorescence intensity up to 0.1 mM measured up to 60 secs by FRAP assay; type: cell-based; conditions: time <= 60.0 sec
In short: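 FRAP: HEK293 cells transfected with GFP-3MBT; inhibitor treatment 3–6 h; 488 nm laser bleaching then image acquisition every 2 s on laser scanning confocal microscope. Recovery fitted exponentially from 8–10 nuclei per condition; water as control; experiment repeated 3 independent times.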

[5] = target: T1, Lethal(3)malignant brain tumor-like protein 3; assay: Inhibition of L3MBTL3 (unknown origin) using H4K20me2 peptide by Alpha-Screen methylated histone peptide competition assay
[6] = target: T1, Lethal(3)malignant brain tumor-like protein 3; assay: Binding affinity to GFP-tagged full length L3MBTL3 (unknown origin) assessed as diffusion coefficient at 1 uM (reference value: 0.037549815 um2/s)
[7] = Cytotoxicity in HEK293T/17 cells assessed as effect on cell viability up to 100 uM incubated for 24 hrs by CellTiter-Glo luminescent cell viability assay; type: toxicity, cell-based; conditions: human, hek293t/17, 24 h
[8] = target: T1, Lethal(3)malignant brain tumor-like protein 3; assay: Binding affinity to GFP-3MBT tagged L3MBTL3 (unknown origin) assessed as diffusion coefficient at 1 uM (reference value: 0.1272 um2/s)
[9] = target: T2, Lethal(3)malignant brain tumor-like protein 3 (Homo sapiens); assay: Binding affinity to GFP-3MBT tagged L3MBTL3 (unknown origin) assessed as protein half life at 1 uM
[10] = target: T2, Lethal(3)malignant brain tumor-like protein 3 (Homo sapiens); assay: Inhibition of GFP-tagged full length L3MBTL3 (unknown origin) expressed in HEK293 cells assessed as disruption of foci formation by immunofluorescence assay; type: cell-based; in short: as §1
[11] = target: T2, Lethal(3)malignant brain tumor-like protein 3 (Homo sapiens); assay: Binding affinity to GFP-tagged full length L3MBTL3 (unknown origin) expressed in HEK293 cells assessed as increase in protein mobility; type: cell-based
[12] = target: T2, Lethal(3)malignant brain tumor-like protein 3 (Homo sapiens); assay: Binding affinity to GFP-tagged full length L3MBTL3 (unknown origin) expressed in HEK293 cells assessed as co-localization with full length L3MBTL3; type: cell-based

Structure (SMILES)	Kd [1] [µM]	Activity [2]	inhibition [3]	inhibition [4]	IC50 [5] [µM]	Diffusion coefficient [6] [um2/s]	Activity [7]	Diffusion coefficient [8] [um2/s]	T1/2 [9] [s]	inhibition [10]	Activity [11]	Activity [12]
O=C(CCCC[C@@H]1SC[C@@H]2NC(=O)N[C@@H]21)NCCOCCOCCOCCOCCOCCOCCOCCOCCOCCOCCOCCNC(=O)c1ccc(Nc2cc(C(=O)N3CCC(N4CCCC4)CC3)ccc2C(=O)N2CCC(N3CCCC3)CC2)cc1	0.35	Active	–	–	–	–	–	–	–	–	–	–
O=C(c1ccc(C(=O)N2CCC(N3CCCCC3)CC2)cc1)N1CCC(N2CCCCC2)CC1	> 150	–	inactive	inactive	> 10	0.036	Non-Toxic	0.124	8.2	–	–	–
CCN1C(=O)\C(=C/C=C/C=C2/N(CCC(=O)OCOC(C)=O)c3ccc(C(=O)OCOC(C)=O)cc3C2(C)C)C(=O)N(CCC(=O)NCCCCCCNC(=O)c2ccc(Nc3cc(C(=O)N4CCC(N5CCCC5)CC4)ccc3C(=O)N3CCC(N4CCCC4)CC3)cc2)C1=O	–	–	–	–	–	–	–	–	–	inactive	Active	Active
